For 45 molecules, IC50 results are on record in ChEMBL document CHEMBL1154645, “Aza-peptidyl Michael acceptor and epoxide inhibitors--potent and selective inhibitors of Schistosoma mansoni and Ixodes ricinus legumains (asparaginyl endopeptidases)” (J Med Chem, 2009).

Test [1] is described as follows: Inhibition of Schistosoma mansoni asparaginyl endopeptidase. The gist of the method:
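Recombinant S. mansoni legumain zymogen expressed in Pichia pastoris and activated before use. Assay buffer was 0.1 M citrate-phosphate with 4 mM DTT at pH 6.8, with under 1% DMSO. The substrate was Cbz-Ala-Ala-[…]-AMC at a final 10 μM, and activity was read as AMC release.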

A further test has as its target T1, Legumain-like protease (Ixodes ricinus, UniProt Q6PRC7).
T1 sequence (Q6PRC7 whole entry): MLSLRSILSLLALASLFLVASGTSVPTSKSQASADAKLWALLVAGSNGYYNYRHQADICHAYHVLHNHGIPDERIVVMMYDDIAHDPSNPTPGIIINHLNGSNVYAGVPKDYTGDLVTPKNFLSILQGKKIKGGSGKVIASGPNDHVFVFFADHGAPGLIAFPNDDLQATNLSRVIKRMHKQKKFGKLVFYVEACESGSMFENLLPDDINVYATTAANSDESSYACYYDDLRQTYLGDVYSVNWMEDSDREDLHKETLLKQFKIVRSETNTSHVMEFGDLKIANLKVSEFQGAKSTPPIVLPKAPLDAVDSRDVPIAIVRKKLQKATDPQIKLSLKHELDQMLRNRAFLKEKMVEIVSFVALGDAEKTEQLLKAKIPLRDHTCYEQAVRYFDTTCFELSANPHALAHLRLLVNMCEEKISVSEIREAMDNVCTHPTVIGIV
Put plainly: Inhibition of Ixodes ricinus asparaginyl endopeptidases. The gist of the method:
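Recombinant I. ricinus legumain zymogen expressed in Pichia pastoris, then activated. Substrate: Cbz-Ala-Ala-[…]-AMC at 10 μM final, with fluorogenic AMC release as the read-out.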

The term IC50 denotes the concentration needed to halve the response being measured. As to `C[C@H](NC(=O)[C@@H](C)NC(=O)N1CCCCC1)C(=O)NN(CC(N)=O)C(=O)/C=C/C(=O)NCCc1ccccc1`, the figures for the IC50 (in test [1] (read-out: IC50); on Legumain-like protease (read-out: IC50)) were 750 nM and 400 nM, respectively.

Consider `C[C@H](NC(=O)[C@@H](C)NC(=O)N1CCNCC1)C(=O)NN(CC(N)=O)C(=O)/C=C/C(=O)OCc1ccccc1`, for which the IC50 amounted to 250 nM in test [1] (read-out: IC50) and 13 nM at Legumain-like protease (read-out: IC50). Consider `C[C@H](NC(=O)[C@H](C)NC(=O)N1CCOCC1)C(=O)NN(CC(N)=O)C(=O)OCc1ccccc1`, for which the 50% inhibitory concentration (IC50) entry (in test [1]; against Legumain-like protease) was “Not Active” in each case. Take `C[C@H](NC(=O)N1CCOCC1)C(=O)NN(CC(N)=O)C(=O)/C=C/C(=O)NCc1ccco1`: the IC50 entry (in test [1]; against Legumain-like protease) was “Not Active” each time. Take `C=C/C=C(\C)CNC(=O)N(CC(N)=O)NC(=O)[C@H](C)NC(=O)N1CCN(C(=O)OCc2ccccc2)CC1`: the IC50 entry (in test [1]; against Legumain-like protease) was “Not Active” throughout. `C[C@H](NC(=O)[C@@H](C)NC(=O)N1CCNCC1)C(=O)NN(CC(N)=O)C(=O)/C=C/C(=O)N(C)Cc1cccc2ccccc12`: the IC50 is 40 nM in test [1] (read-out: IC50) and 3.8 nM at Legumain-like protease (read-out: IC50). For `C[C@H](NC(=O)[C@@H](C)NC(=O)N1CCNCC1)C(=O)NN(CC(N)=O)C(=O)/C=C/C(=O)N(Cc1ccccc1)Cc1ccccc1`, in that order: 90 nM and 31 nM. For `C[C@H](NC(=O)[C@H](C)NC(=O)N1CCCCC1)C(=O)NN(CC(N)=O)C(=O)/C=C/C(=O)N(Cc1ccccc1)Cc1ccccc1`, in that order: 80 nM and 17 nM.

Take `C[C@H](NC(=O)[C@@H](C)NC(=O)N1CCN(C(=O)OC(C)(C)C)CC1)C(=O)NN(CC(N)=O)C(=O)/C=C/C(=O)OCc1ccccc1`: the half-inhibitory concentration (IC50) in test [1] (read-out: IC50) turned out to be 45 nM; at Legumain-like protease (read-out: IC50), 7.5 nM. For `C[C@H](NC(=O)[C@@H](C)NC(=O)N1CCN(C(=O)OC(C)(C)C)CC1)C(=O)NN(CC(N)=O)C(=O)/C=C/C(=O)N(C)Cc1cccc2ccccc12`, in that order: 58 nM and 20 nM.

As to `CCOC(=O)/C=C/C(=O)N(CC(N)=O)NC(=O)[C@H](C)NC(=O)[C@@H](C)NC(=O)N1CCN(C(=O)OCc2ccccc2)CC1`, the IC50 on Legumain-like protease (read-out: IC50) is 0.14 nM. With `CC(C)[C@H](NC(=O)[C@@H](C)NC(=O)OCc1ccccc1)C(=O)NN(CC(N)=O)C(=O)/C=C/C(=O)NCc1cccc2ccccc12`, the IC50 in test [1] (read-out: IC50) turned out to be 1050 nM; at Legumain-like protease (read-out: IC50), 350 nM. In the same order, the values of `CCOC(=O)/C=C/C(=O)N(CC(N)=O)NC(=O)[C@@H](NC(=O)[C@@H](C)NC(=O)OCc1ccccc1)C(C)C` are 100 nM and 65 nM. In the same order, the values of `C[C@H](NC(=O)N1CCN(C(=O)OCc2ccccc2)CC1)C(=O)NN(CC(N)=O)C(=O)/C=C/C(=O)N1CCc2ccccc2C1` are 750 nM and 800 nM.

Regarding `C[C@H](NC(=O)[C@@H](C)NC(=O)N1CCOCC1)C(=O)NN(CC(N)=O)C(=O)/C=C/C(=O)N(Cc1cccc2ccccc12)Cc1cccc2ccccc12`, the IC50 turned out to be 45 nM in test [1] (read-out: IC50) and 3.3 nM at Legumain-like protease (read-out: IC50). Regarding `C[C@H](NC(=O)N1CCN(C(=O)OCc2ccccc2)CC1)C(=O)NN(CC(N)=O)C(=O)/C=C/C(=O)N1CCCc2ccccc21`, the IC50 in test [1] (read-out: IC50) worked out at 750 nM; on Legumain-like protease (read-out: IC50), 850 nM. `C[C@H](NC(=O)N1CCOCC1)C(=O)NN(CC(N)=O)C(=O)/C=C/C(=O)NC1CC1`: the IC50 result (in test [1]; against Legumain-like protease) was “Not Active” in each case. For `C[C@H](NC(=O)N1CCOCC1)C(=O)NN(CC(N)=O)C(=O)Nc1cccc2ccccc12`, the IC50 result (in test [1]; on Legumain-like protease) was “Not Active” each time. With `C[C@H](NC(=O)N1CCOCC1)C(=O)NN(CC(N)=O)C(=O)/C=C/C(=O)N1CCc2ccccc2C1`, the IC50 in test [1] (read-out: IC50) is 750 nM; on Legumain-like protease (read-out: IC50), 600 nM. In the same order, the values of `CCOC(=O)/C=C/C(=O)N(CC(N)=O)NC(=O)[C@H](C)NC(=O)[C@@H](C)NC(=O)N1CCCCC1` are 80 nM and 15 nM. As for `C[C@H](NC(=O)N1CCOCC1)C(=O)NN(CC(N)=O)C(=O)CCc1ccccc1`, the IC50 result (in test [1]; against Legumain-like protease) was “Not Active” throughout.

Take `C[C@H](NC(=O)[C@@H](C)NC(=O)N1CCN(C(=O)OC(C)(C)C)CC1)C(=O)NN(CC(N)=O)C(=O)/C=C/C(=O)N(Cc1ccccc1)Cc1ccccc1`: the values for the concentration for half-maximal inhibition (IC50) (in test [1] (read-out: IC50); on Legumain-like protease (read-out: IC50)) were 45 nM and 30 nM, respectively. As to `CCOC(=O)/C=C/C(=O)N(CC(N)=O)NC(=O)OC(C)(C)C`, the IC50 in test [1] (read-out: IC50) was above 2000 nM; at Legumain-like protease (read-out: IC50), 750 nM. For `CCOC(=O)/C=C/C(=O)N(CC(N)=O)NC(=O)[C@H](C)NC(=O)[C@@H](C)NC(=O)N1CCN(C(=O)OC(C)(C)C)CC1`, in that order: 80 nM and 8.5 nM. For `CC(C)(C)OC(=O)NN(CC(N)=O)C(=O)/C=C/C(=O)NCC1CCCCC1`, the IC50 result (in test [1]; at Legumain-like protease) was “Not Active” each time.

Turning to `C[C@H](NC(=O)N1CCOCC1)C(=O)NN(CC(N)=O)C(=O)/C=C/C(=O)NCCCc1ccccc1`, the IC50 in test [1] (read-out: IC50) is above 2000 nM; at Legumain-like protease it was “Not Active”.

On to `CC(C)(C)OC(=O)NN(CC(N)=O)C(=O)/C=C/C(=O)NCCCc1ccccc1`, for which the IC50 entry (in test [1]; at Legumain-like protease) was “Not Active” throughout. Regarding `CCOC(=O)/C=C/C(=O)N(CC(N)=O)NC(=O)[C@@H](NC(=O)[C@@H](C)NC(=O)OCc1ccccc1)[C@@H](C)CC`, the IC50 was determined as 280 nM in test [1] (read-out: IC50) and 0.52 nM on Legumain-like protease (read-out: IC50). As for `C[C@H](NC(=O)N1CCCCC1)C(=O)NN(CC(N)=O)C(=O)Nc1ccccc1Oc1ccccc1`, the IC50 result (in test [1]; on Legumain-like protease) was “Not Active” throughout. For `C[C@H](NC(=O)[C@@H](C)NC(=O)N1CCOCC1)C(=O)NN(CC(N)=O)C(=O)/C=C/C(=O)N1CCc2ccccc2C1`, the values for the IC50 (in test [1] (read-out: IC50); on Legumain-like protease (read-out: IC50)) were 103 nM and 65 nM, respectively. In the same order, the values of `C[C@H](NC(=O)N1CCCCC1)C(=O)NN(CC(N)=O)C(=O)/C=C/C(=O)N1CCc2ccccc2C1` are 600 nM and 150 nM. For `CCOC(=O)/C=C/C(=O)N(CC(N)=O)NC(=O)[C@H](C)NC(=O)[C@@H](C)NC(=O)N1CCNCC1`, in that order: 300 nM and 8.5 nM. In the same order, the values of `CCOC(=O)/C=C/C(=O)N(CC(N)=O)NC(=O)[C@H](C)NC(=O)[C@@H](C)NC(=O)N1CCOCC1` are 101 nM and 0.23 nM. Regarding `C[C@H](NC(=O)[C@@H](C)NC(=O)N1CCN(C(=O)OCc2ccccc2)CC1)C(=O)NN(CC(N)=O)C(=O)/C=C/C(=O)N(C)Cc1cccc2ccccc12`, the results for the IC50 (in test [1] (read-out: IC50); at Legumain-like protease (read-out: IC50)) were 70 nM and 0.35 nM, respectively. As for `C[C@H](NC(=O)[C@@H](C)NC(=O)N1CCN(C(=O)OCc2ccccc2)CC1)C(=O)NN(CC(N)=O)C(=O)/C=C/C(=O)N(Cc1cccc2ccccc12)Cc1cccc2ccccc12`, the IC50 in test [1] (read-out: IC50) was 50 nM; on Legumain-like protease (read-out: IC50), 0.37 nM. In the same order, the values of `CC(C)[C@H](NC(=O)[C@@H](C)NC(=O)OCc1ccccc1)C(=O)NN(CC(N)=O)C(=O)/C=C/C(=O)N1CCCc2ccccc21` are 138 nM and 13 nM. In the case of `COc1ccc(CNC(=O)/C=C/C(=O)N(CC(N)=O)NC(=O)[C@H](C)NC(=O)N2CCOCC2)cc1OC`, the IC50 (in test [1] (read-out: IC50); at Legumain-like protease (read-out: IC50)) was above 2000 nM throughout. Turning to `C[C@H](NC(=O)[C@@H](C)NC(=O)N1CCN(C(=O)OC(C)(C)C)CC1)C(=O)NN(CC(N)=O)C(=O)/C=C/C(=O)N(Cc1cccc2ccccc12)Cc1cccc2ccccc12`, the IC50 in test [1] (read-out: IC50) came out at 68 nM; on Legumain-like protease (read-out: IC50) it was 5 nM. As for `C[C@H](NC(=O)[C@@H](C)NC(=O)N1CCOCC1)C(=O)NN(CC(N)=O)C(=O)[C@H]1O[C@H]1C(=O)N(Cc1ccccc1)Cc1ccccc1`, the IC50 entry (in test [1]; against Legumain-like protease) was “Not Active” each time. For `CC(C)(C)OC(=O)NN(CC(N)=O)C(=O)/C=C/C(=O)NCc1ccccc1`, the IC50 entry (in test [1]; at Legumain-like protease) was “Not Active” throughout.

With `C[C@H](NC(=O)[C@H](C)NC(=O)N1CCCCC1)C(=O)NN(CC(N)=O)C(=O)/C=C/C(=O)N(Cc1cccc2ccccc12)Cc1cccc2ccccc12` (relative stereo), the values for the IC50 (in test [1] (read-out: IC50); at Legumain-like protease (read-out: IC50)) were 57 nM and 8 nM, respectively. For `C[C@H](NC(=O)[C@@H](C)NC(=O)N1CCNCC1)C(=O)NN(CC(N)=O)C(=O)/C=C/C(=O)N(Cc1cccc2ccccc12)Cc1cccc2ccccc12` (relative stereo), in that order: 70 nM and 2.6 nM.

Regarding `CC(NC(=O)N1CCCCC1)C(=O)N[C@@H](C)C(=O)NN(CC(N)=O)C(=O)[C@H]1O[C@@H]1C(=O)N(Cc1ccccc1)Cc1ccccc1` (single isomer, unassigned), the values for the half-inhibitory concentration (IC50) (in test [1] (read-out: IC50); on Legumain-like protease (read-out: IC50)) were 72 nM and 12 nM, respectively.

With `CC(NC(=O)N1CCCCC1)C(=O)N[C@@H](C)C(=O)NN(CC(N)=O)C(=O)[C@H]1O[C@@H]1C(=O)NCc1cccc2ccccc12` (single isomer, unassigned), the 50% inhibitory concentration (IC50) in test [1] (read-out: IC50) worked out at 160 nM; on Legumain-like protease (read-out: IC50), 8.5 nM.

Turning to `CCOC(=O)[C@H]1O[C@@H]1C(=O)N(CC(N)=O)NC(=O)[C@H](C)NC(=O)C(C)NC(=O)N1CCCCC1` (single isomer, unassigned), the results for the IC50 (in test [1] (read-out: IC50); at Legumain-like protease (read-out: IC50)) were 220 nM and 30 nM, respectively.
